Laboratory results from ChEMBL document CHEMBL1146542, “Cytotoxic flavone analogues of vitexicarpin, a constituent of the leaves of Vitex negundo” (J Nat Prod, 2003).
In brackets after ≈: the same amount, converted by molar mass. Activity calls are given as the source filed them. The calls are words filed in the database; no cut-off is given here.

What was measured:
Col2 = test: Cytotoxicity against human Col2 cells; format: functional; settings: read-out: ED50 (the source's name)
[1] = Cytotoxicity against human telomerase reverse transcriptase expressing RPE1 cells; format: cell-based, TERT-RPE1; settings: read-out: ED50 (the source's name)
[2] = Cytotoxicity against HUVEC; format: cell-based; settings: human, read-out: ED50 (the source's name)
KB [3] = test: Cytotoxicity against human KB cells; format: functional; settings: read-out: ED50 (the source's name)
LNCaP [4] = test: Cytotoxicity against human LNCAP cells; format: functional; settings: read-out: ED50 (the source's name)
Lu1 [5] = test: Cytotoxicity against human Lu1 cells; format: functional; settings: read-out: ED50 (the source's name)
LNCaP [6] = test: Inhibition of human LNCAP cells propagated in hollow fibers via intraperitoneal site of NCr nu/nu mouse at 10 to 40 mg/kg, ip once daily after 7 days of implantation relative to control; format: functional; settings: dose mg/kg 10-40
Procedure, shortened: (§1)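 Hollow fiber assay in mice with KB, LNCaP and Lu1 cells, with fibers placed at intraperitoneal and subcutaneous sites. Compound given ip at 10, 20 and 40 mg/kg. Read-out was percent growth inhibition of the cells at each site versus control, and body weight of the mice was monitored.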

LNCaP [7] = test: Inhibition of human LNCAP cells propagated in hollow fibers via subcutaneous site of NCr nu/nu mouse at 10 to 40 mg/kg, ip once daily after 7 days of implantation relative to control; format: functional; settings: dose mg/kg 10-40; procedure, shortened: as §1
KB [8] = test: Inhibition of human KB cells propagated in hollow fibers via subcutaneous site of NCr nu/nu mouse at 10 to 40 mg/kg, ip once daily after 7 days of implantation relative to control; format: functional; settings: dose mg/kg 10-40; procedure, shortened: as §1
Lu1 [9] = test: Inhibition of human Lu1 cells propagated in hollow fibers via intraperitoneal site of NCr nu/nu mouse at 10 to 40 mg/kg, ip once daily after 7 days of implantation relative to control; format: functional, organism-based; procedure, shortened: as §1
Lu1 [10] = test: Inhibition of human Lu1 cells propagated in hollow fibers via subcutaneous site of NCr nu/nu mouse at 10 to 40 mg/kg, ip once daily after 7 days of implantation relative to control; format: functional; settings: dose mg/kg 10-40; procedure, shortened: as §1
P388 = test: In vivo growth inhibition of mouse P388 cells at 135 mg/kg, ip relative to control; format: functional; settings: route intraperitoneal
Procedure, shortened: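 Mouse P-388 leukemia model run under a standard protocol. Compound given intraperitoneally at 135 mg/kg/injection, and activity was expressed as T/C value (%).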

## COc1ccc(-c2oc3cc(OC)c(OC)c(OC)c3c(=O)c2OC)cc1OC [HEXAMETHOXYFLAVONE]
Col2
  EC50: > 20 µg/mL
[1]
  CC50: > 20 µg/mL
[2]
  CC50: > 20 µg/mL
KB [3]
  EC50: > 20 µg/mL
LNCaP [4]
  EC50: > 20 µg/mL
Lu1 [5]
  EC50: > 20 µg/mL

## C=CCCC(=O)Oc1cc(-c2oc3cc(OC)c(OC)c(OC(=O)CCC=C)c3c(=O)c2OC)ccc1OC
Col2
  EC50: 15 µg/mL (≈ 27.9 µM)
[1]
  CC50: 0.6 µg/mL (≈ 1.11 µM)
[2]
  CC50: 5.5 µg/mL (≈ 10.2 µM)
KB [3]
  EC50: 0.6 µg/mL (≈ 1.11 µM)
LNCaP [4]
  EC50: 0.7 µg/mL (≈ 1.3 µM)
Lu1 [5]
  EC50: 1.4 µg/mL (≈ 2.6 µM)

## CCCC(=O)Oc1cc(-c2oc3cc(OC)c(OC)c(OC(=O)CCC)c3c(=O)c2OC)ccc1OC
Col2
  EC50: 11.7 µg/mL (≈ 22.7 µM)
[1]
  CC50: 0.6 µg/mL (≈ 1.17 µM)
[2]
  CC50: > 20 µg/mL
KB [3]
  EC50: 0.5 µg/mL (≈ 0.972 µM)
LNCaP [4]
  EC50: 0.8 µg/mL (≈ 1.55 µM)
Lu1 [5]
  EC50: 1.7 µg/mL (≈ 3.3 µM)

## CCC(=O)Oc1cc(-c2oc3cc(OC)c(OC)c(OC(=O)CC)c3c(=O)c2OC)ccc1OC
Col2
  EC50: > 20 µg/mL
[1]
  CC50: 0.5 µg/mL (≈ 1.03 µM)
[2]
  CC50: 6.5 µg/mL (≈ 13.4 µM)
KB [3]
  EC50: 0.6 µg/mL (≈ 1.23 µM)
LNCaP [4]
  EC50: 0.4 µg/mL (≈ 0.822 µM)
Lu1 [5]
  EC50: 1 µg/mL (≈ 2.06 µM)

## COc1ccc(-c2oc3cc(OC)c(OC)c(OC(C)=O)c3c(=O)c2OC)cc1OC(C)=O
Col2
  EC50: 15.9 µg/mL (≈ 34.7 µM)
[1]
  CC50: 0.4 µg/mL (≈ 0.873 µM)
[2]
  CC50: 0.1 µg/mL (≈ 0.218 µM)
KB [3]
  EC50: 0.2 µg/mL (≈ 0.436 µM)
LNCaP [4]
  EC50: 0.1 µg/mL (≈ 0.218 µM)
Lu1 [5]
  EC50: 0.7 µg/mL (≈ 1.53 µM)

## COc1ccc(-c2oc3cc(OC)c(OC)c(OC(=O)c4ccccc4)c3c(=O)c2OC)cc1OC(=O)c1ccccc1
Col2
  EC50: > 20 µg/mL
[1]
  CC50: 4.3 µg/mL (≈ 7.38 µM)
[2]
  CC50: > 20 µg/mL
KB [3]
  EC50: > 20 µg/mL
LNCaP [4]
  EC50: > 20 µg/mL
Lu1 [5]
  EC50: 6.5 µg/mL (≈ 11.2 µM)

## COc1ccc(-c2oc3cc(OC)c(OC)c(O)c3c(=O)c2OC)cc1OC(=O)c1ccccc1
Col2
  EC50: > 20 µg/mL
[1]
  CC50: 3.6 µg/mL (≈ 7.52 µM)
[2]
  CC50: 20 µg/mL (≈ 41.8 µM)
KB [3]
  EC50: > 20 µg/mL
LNCaP [4]
  EC50: > 20 µg/mL
Lu1 [5]
  EC50: 16.5 µg/mL (≈ 34.5 µM)

## CCCCCC(=O)Oc1cc(-c2oc3cc(OC)c(OC)c(OC(=O)CCCCC)c3c(=O)c2OC)ccc1OC
Col2
  EC50: > 20 µg/mL
[1]
  CC50: 0.4 µg/mL (≈ 0.701 µM)
[2]
  CC50: 11.1 µg/mL (≈ 19.5 µM)
KB [3]
  EC50: 0.5 µg/mL (≈ 0.876 µM)
LNCaP [4]
  EC50: 0.5 µg/mL (≈ 0.876 µM)
Lu1 [5]
  EC50: 0.7 µg/mL (≈ 1.23 µM)
LNCaP [6]
  inhibition (INH): 0%
LNCaP [7]
  inhibition (INH): 0%
KB [8]
  inhibition (INH): 0%
Lu1 [9]
  Activity: inactive
Lu1 [10]
  inhibition (INH): 0%
P388
  T/C: 100%

## COc1ccc(-c2oc3cc(OC)c(OC)c(O)c3c(=O)c2OC)cc1O [CASTICIN]
Col2
  EC50: 12.7 µg/mL (≈ 33.9 µM)
[1]
  CC50: 0.2 µg/mL (≈ 0.534 µM)
[2]
  CC50: 0.6 µg/mL (≈ 1.6 µM)
KB [3]
  EC50: 0.2 µg/mL (≈ 0.534 µM)
LNCaP [4]
  EC50: 0.5 µg/mL (≈ 1.34 µM)
Lu1 [5]
  EC50: 0.8 µg/mL (≈ 2.14 µM)
